Measured values from paper PMC10194142 (Virus Research, 2023).

Legend:
ZIKV NS2B-NS3 protease [1] = molecular target: T1, ZIKV NS2B-NS3 protease (Zika virus, UniProt Q32ZE1); assay: ZIKV NS2B-NS3 enzyme-based fluorescence peptide cleavage assay; format: biochemical; settings: for protease activity inhibition efficacy in screening: inhibitor concentration of 50 μM, 5 μM protease, 10 μM substrate
T1 sequence (Q32ZE1 with tags, fused parts or gaps DEL1468-1489/Y1490G/V1491G/Y1492G/V1493G/K1494S/T1495G/K1497G/R1498G): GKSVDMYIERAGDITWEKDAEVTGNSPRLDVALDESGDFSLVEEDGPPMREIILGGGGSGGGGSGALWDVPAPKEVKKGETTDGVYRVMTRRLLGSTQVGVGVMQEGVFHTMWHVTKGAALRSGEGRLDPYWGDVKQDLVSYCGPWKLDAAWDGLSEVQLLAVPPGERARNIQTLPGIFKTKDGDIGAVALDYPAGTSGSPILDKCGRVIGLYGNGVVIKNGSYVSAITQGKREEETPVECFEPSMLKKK
How it was run: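 His-tagged NS2B-NS3 protease was expressed in E. coli BL21(DE3) and purified by metal-affinity chromatography. Test compound at 6.25–100 μM was incubated with 5 μM protease in cleavage buffer for 30 min at 37 °C, then with 10 μM Boc-KKR-AMC for 1 h. AMC fluorescence was read at ex 355 / em 455 nm. Activity is expressed as % of the protease-alone control.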

ZIKV (MR-766) = assay: ZIKV RNA replication in infected Huh-7 cells by RT-qPCR; format: cell-based, Zika virus; settings: for inhibition of ZIKV replication (ZIKV RNA level): 0.2, 0.69, 2, 6 μM for 72 h, Huh-7, MOI 0.1; for EC50: Zika virus, Huh-7, 72 h; for Selectivity index (SI = CC50/EC50): Huh-7 cells
[2] = Cell viability by ATPlite; format: cell-based; settings: human, Huh-7 cells
ZIKV NS2B-NS3 protease [3] = molecular target: T1, ZIKV NS2B-NS3 protease; assay: Kinetic analysis of inhibition mechanism; format: biochemical; settings: for inhibition mechanism: 75 μM compound, 5 μM protease, Boc-KKR-AMC 0 to 20 μM; for Kcat / Vmax value: protease with 75 μM compound; for Kcat: untreated protease 0.0142; for Vmax value: untreated protease 0.071
How it was run: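 Purified His-tagged NS2B-NS3 protease was expressed in E. coli BL21(DE3). 5 μM protease was preincubated with 75 μM test compound in cleavage buffer for 30 min at 37 °C. Boc-KKR-AMC at 0–20 μM was then added for 1 h at 37 °C. Released AMC was read at ex 355 / em 455 nm against an AMC standard curve. Mechanism was assigned from Lineweaver-Burk plots.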

ZIKV [4] = assay: ZIKV-infected ICR suckling mouse model; format: in vivo
How it was run: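 Six-day-old ICR suckling mice (n = 6 per group) were injected intracerebrally with 10^4 pfu ZIKV. Mock mice received 60 °C heat-inactivated virus. Saline or test compound (1 or 10 mg/kg, i.c.) was given at days 1, 3 and 5 post-infection. At day 6, 0.1 g brain was lysed in RIPA for NS2B western blot. The remaining brain had H&E and IHC (NS1, Ly6C), with infiltration quantified. Data are mean ± SD.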

ZIKV [5] = settings: plaque reduction assay; ref Chan et al., 2017; cited from earlier work
ZIKV [6] = settings: primary placental cells, dose range of 0.2 to 1 μM; ref Tabata et al., 2016; cited from earlier work

In the case of `CC(=O)Oc1ccc(C=C2C(=O)N(c3ccccc3)C(=S)N(c3ccccc3)C2=O)cc1` [Compound 1, 4-((4,6-dioxo-1,3-diphenyl-2-thioxotetrahydropyrimidin-5(2H)-ylidene)methyl)phenyl acetate], the IC50 (ZIKV NS2B-NS3 protease [1]) is reported as 63.4 µM.
For `COc1cc(C=C2C(=O)N(c3ccccc3)C(=S)N(c3ccccc3)C2=O)cc(Br)c1OCc1cccc2ccccc12` [Compound 2, 5-(3‑bromo-5‑methoxy-4-(naphthalen-1-ylmethoxy)benzylidene)−1,3-diphenyl-2-thioxodihydropyrimidine-4,6(1H,5H)-dione], the IC50 (ZIKV NS2B-NS3 protease [1]) was 72.5 µM.
With `COc1cc(C=C2C(=O)N(c3ccccc3)C(=S)N(c3ccccc3)C2=O)cc(I)c1OCc1ccccc1Cl` [Compound 3, 5-(4-((2-chlorobenzyl)oxy)−3-iodo-5-methoxybenzylidene)−1,3-diphenyl-2-thioxodihydropyrimidine-4,6(1H,5H)-dione] the IC50 (ZIKV NS2B-NS3 protease [1]) was 14 µM, the “protease activity inhibition efficacy in screening” value (ZIKV NS2B-NS3 protease [1]) was “better protease activity inhibition efficacy than others” and the “inhibition of ZIKV replication (ZIKV RNA level)” value (“inhibition of ZIKV replication” below) (ZIKV (MR-766)) was “could significantly inhibit ZIKV replication”. For the same compound, the EC50 (ZIKV (MR-766)) was 2.15 µM, the CC50 at 48 h [2] was > 200 µM and the inhibition mechanism (ZIKV NS2B-NS3 protease [3]) was “non-competitive”. It also gave a Kcat (ZIKV NS2B-NS3 protease [3]) of 0.00013 s⁻¹ and a Vmax value (ZIKV NS2B-NS3 protease [3]) of 0.040 µmol/min.
For `O=C1C(=Cc2cc(I)c(O)c(I)c2)C(=O)N(c2ccccc2)C(=S)N1c1ccccc1` [Compound 4, 5-(4‑hydroxy-3,5-diiodobenzylidene)−1,3-diphenyl-2-thioxodihydropyrimidine-4,6(1H,5H)-dione], the IC50 (ZIKV NS2B-NS3 protease [1]) was > 100 µM.
For `CCc1ccc(S(=O)(=O)/N=C2\C=C(NS(=O)(=O)c3ccccc3)C(=O)c3ccccc32)cc1` [Compound 5, (E)−4-ethyl-N-(4-oxo-3-(phenylsulfonamido)naphthalen-1(4H)-ylidene)benzene sulfonamide], the IC50 (ZIKV NS2B-NS3 protease [1]) was > 100 µM.
For `Cc1cc(C)c(S(=O)(=O)/N=C2\C=C(NS(=O)(=O)c3ccccc3)C(=O)c3ccccc32)cc1C` [Compound 6, (E)−2,4,5-trimethyl-N-(4-oxo-3-(phenylsulfonamido)naphthalen-1(4H)-ylidene)benzenesulfonamide], the IC50 (ZIKV NS2B-NS3 protease [1]) was > 100 µM.
With `Cc1ccc(S(=O)(=O)/N=C2\C=C(NS(=O)(=O)c3ccccc3)C(=O)c3ccccc32)cc1` [Compound 7, (E)−4-methyl-N-(4-oxo-3-(phenylsulfonamido)naphthalen-1(4H)-ylidene)benzenesulfonamide] the IC50 (ZIKV NS2B-NS3 protease [1]) was > 100 µM.
In the case of `COc1cc(C=C2C(=O)N(c3ccc(C)cc3)C(=S)N(c3ccc(C)cc3)C2=O)cc(Br)c1O` [Compound 8, 5-(3‑bromo-4‑hydroxy-5-methoxybenzylidene)−2-thioxo-1,3-di-p-tolyldihydropyrimidine-4,6(1H,5H)-dione], the IC50 (ZIKV NS2B-NS3 protease [1]) is reported as 6.85 µM, the “protease activity inhibition efficacy in screening” value (ZIKV NS2B-NS3 protease [1]) is reported as “better protease activity inhibition efficacy than others” and the “inhibition of ZIKV replication” value (ZIKV (MR-766)) is reported as “could significantly inhibit ZIKV replication”. For the same compound, the EC50 (ZIKV (MR-766)) was 0.52 µM, the CC50 at 48 h [2] was > 200 µM and the “survival (protection from lethal ZIKV infection)” value (ZIKV [4]; 1 mg/kg or 10 mg/kg on days 1, 3, 5, observed 6 days, vs saline) was “protected all ZIKV-infected suckling mice from lethal ZIKV infection”. The “clinical score (sickness)” value (ZIKV [4]; 1 mg/kg or 10 mg/kg on days 1, 3, 5, vs saline) was “a delay in the sickness induced by ZIKV infection”, the “Ly6C+ monocyte infiltration in brain tissue” value (ZIKV [4]; 6 dpi, vs saline-treated group) was “significantly less accumulated” and the “ZIKV NS1 level in brain tissue (IHC)” value (ZIKV [4]; 6 dpi, vs saline-treated group) was “significantly decreased”. For the same compound, the “ZIKV NS2B protein level in brain tissue (western blot)” value (ZIKV [4]; 6 dpi, vs saline-treated group) was “significantly decreased”, the inhibition mechanism (ZIKV NS2B-NS3 protease [3]) was “non-competitive” and the Kcat (ZIKV NS2B-NS3 protease [3]) was 0.00015 s⁻¹. For the same compound, the Vmax value (ZIKV NS2B-NS3 protease [3]) was 0.045 µmol/min.
In the case of `Cc1ccc(NC(=O)COc2ccc(C=C3C(=O)N(c4ccccc4)C(=S)N(c4ccccc4)C3=O)cc2)cc1C` [Compound 9, N-(3,4-dimethylphenyl)−2-(4-((4,6-dioxo-1,3-diphenyl-2-thioxotetrahydropyrimidin-5(2H)-ylidene)methyl)phenoxy)acetamide], the IC50 (ZIKV NS2B-NS3 protease [1]) is reported as 14.2 µM, the “protease activity inhibition efficacy in screening” value (ZIKV NS2B-NS3 protease [1]) is reported as “better protease activity inhibition efficacy than others” and the “inhibition of ZIKV replication” value (ZIKV (MR-766)) is reported as “could significantly inhibit ZIKV replication”. The “Selectivity index (SI = CC50/EC50)” value (ZIKV (MR-766)) was 17.46, the EC50 (ZIKV (MR-766)) was 3.52 µM and the CC50 at 48 h [2] was 61.5 µM. For the same compound, the inhibition mechanism (ZIKV NS2B-NS3 protease [3]) was “non-competitive”, the Kcat (ZIKV NS2B-NS3 protease [3]) was 0.000143 s⁻¹ and the Vmax value (ZIKV NS2B-NS3 protease [3]) was 0.043 µmol/min.
For `CC(C)c1ccc(S(=O)(=O)/N=C2/C=C(NS(=O)(=O)c3ccccc3)C(=O)c3ccccc32)cc1` [Compound 10, (Z)−4-isopropyl-N-(4-oxo-3-(phenylsulfonamido)naphthalen-1(4H)-ylidene)benzenesulfonamide], the IC50 (ZIKV NS2B-NS3 protease [1]) was > 100 µM.
In the case of `Cc1ccc(S(=O)(=O)/N=C2\C=C(NS(=O)(=O)c3ccccc3)C(=O)c3ccccc32)c(C)c1` [Compound 11, (E)−2,4-dimethyl-N-(4-oxo-3-(phenylsulfonamido)naphthalen-1(4H)-ylidene)benzenesulfonamide], the IC50 (ZIKV NS2B-NS3 protease [1]) is reported as > 100 µM.
With `Oc1cccc(-c2c3nc(c(-c4cccc(O)c4)c4ccc([nH]4)c(-c4cccc(O)c4)c4nc(c(-c5cccc(O)c5)c5ccc2[nH]5)CC4)C=C3)c1` [Temoporfin, reference compound] the IC50 (ZIKV NS2B-NS3 protease [1]) was 18.8 µM, the “Selectivity index (SI = CC50/EC50)” value (ZIKV (MR-766)) was 30.53 and the EC50 (ZIKV (MR-766)) was 2 µM. It also gave a CC50 at 48 h [2] of 61.1 µM.
For `CC(C)C[C@H]1C(=O)N2CCC[C@H]2[C@]2(O)O[C@](NC(=O)[C@@H]3C=C4c5cccc6[nH]c(Br)c(c56)C[C@H]4N(C)C3)(C(C)C)C(=O)N12` [bromocriptine], the ZIKV-mediated plaque reduction (ZIKV [5]) is listed as ~100%.
For duramycin, the “block of ZIKV infection” value (ZIKV [6]) is listed as > 80%.
